Measurements published in ChEMBL document CHEMBL4480373, “Neuropilin-1 peptide-like ligands with proline mimetics, tested using the improved chemiluminescence affinity detection method” (Medchemcomm, 2019).
Square brackets hold non-standard residues; d marks the D form. Peptide text beside a SMILES is read from it. Oic = O=C(O)[C@@H]1C[C@@H]2CCCC[C@@H]2N1; Hyp = O=C(O)[C@@H]1C[C@@H](O)CN1; Pip(4-aza) = O=C(O)[C@@H]1CNCCN1; hArg = N=C(N)NCCCC[C@H](N)C(=O)O; Tic = O=C(O)[C@@H]1Cc2ccccc2CN1; ΔPro = O=C(O)[C@@H]1C=CCN1; Aze = O=C(O)[C@@H]1CCN1; Dab = NCC[C@H](N)C(=O)O

What was measured:
Neuropilin-1 [1] = target: T1, Neuropilin-1 (Homo sapiens, UniProt O14786); assay: Inhibition of human biotinylated VEGF-A165 binding to recombinant human NRP1 receptor at 25 uM after 2 hrs by chemiluminescence analysis relative to control
T1 sequence (O14786 whole entry): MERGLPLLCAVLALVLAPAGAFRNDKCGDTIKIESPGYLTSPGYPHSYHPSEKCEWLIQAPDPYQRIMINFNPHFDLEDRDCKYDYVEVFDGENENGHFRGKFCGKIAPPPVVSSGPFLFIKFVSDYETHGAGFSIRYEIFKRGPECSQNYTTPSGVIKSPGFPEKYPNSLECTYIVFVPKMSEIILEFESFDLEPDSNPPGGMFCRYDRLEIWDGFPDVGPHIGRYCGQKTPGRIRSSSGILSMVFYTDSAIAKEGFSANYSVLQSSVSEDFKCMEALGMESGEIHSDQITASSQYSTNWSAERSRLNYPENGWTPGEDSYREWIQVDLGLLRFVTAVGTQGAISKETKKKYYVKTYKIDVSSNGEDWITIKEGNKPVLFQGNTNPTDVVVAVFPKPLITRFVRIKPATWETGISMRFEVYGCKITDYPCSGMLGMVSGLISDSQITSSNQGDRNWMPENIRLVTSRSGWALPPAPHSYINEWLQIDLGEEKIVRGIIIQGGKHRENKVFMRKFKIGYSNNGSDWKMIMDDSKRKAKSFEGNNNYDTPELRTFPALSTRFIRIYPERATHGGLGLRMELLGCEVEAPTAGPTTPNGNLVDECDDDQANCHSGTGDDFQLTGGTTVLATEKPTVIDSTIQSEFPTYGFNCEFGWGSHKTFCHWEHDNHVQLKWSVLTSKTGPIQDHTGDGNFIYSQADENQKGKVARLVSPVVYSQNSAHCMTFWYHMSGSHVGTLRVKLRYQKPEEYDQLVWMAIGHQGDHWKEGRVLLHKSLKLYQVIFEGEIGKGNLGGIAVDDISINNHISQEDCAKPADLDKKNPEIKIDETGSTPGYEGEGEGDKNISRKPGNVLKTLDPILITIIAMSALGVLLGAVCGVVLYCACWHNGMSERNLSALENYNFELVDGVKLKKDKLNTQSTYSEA
How it was run: (§1)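 Wells coated overnight at 4 °C with recombinant human NRP-1 (200 ng/well), blocked with 0.5% BSA/PBS. Peptide in PBS and biotinylated human VEGF-A165 (400 ng/mL, in PBS with 4 µg/mL heparin) incubated 2 h at room temperature. Detection by streptavidin-HRP and luminol chemiluminescence. Controls: ligand only (positive) and uncoated wells (negative). % inhibition calculated from these. IC50 by nonlinear regression.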

Neuropilin-1 [2] = target: T1, Neuropilin-1; assay: Inhibition of human biotinylated VEGF-A165 binding to recombinant human NRP1 receptor at 10 uM after 2 hrs by chemiluminescence analysis relative to control; how it was run: as §1
Neuropilin-1 [3] = target: T1, Neuropilin-1; assay: Inhibition of human biotinylated VEGF-A165 binding to recombinant human NRP1 receptor at 50 uM after 2 hrs by chemiluminescence analysis relative to control; how it was run: as §1
Neuropilin-1 [4] = target: T1, Neuropilin-1; assay: Inhibition of human biotinylated VEGF-A165 binding to recombinant human NRP1 receptor after 2 hrs by chemiluminescence analysis; how it was run: as §1
Neuropilin-1 [5] = target: T1, Neuropilin-1; assay: Inhibition of human biotinylated VEGF-A165 binding to recombinant human NRP1 receptor at 100 uM after 2 hrs by chemiluminescence analysis relative to control; how it was run: as §1
Neuropilin-1 [6] = target: T1, Neuropilin-1; assay: Inhibition of human biotinylated VEGF-A165 binding to recombinant human NRP1 receptor at 2.5 uM after 2 hrs by chemiluminescence analysis relative to control; how it was run: as §1
Neuropilin-1 [7] = target: T1, Neuropilin-1; assay: Inhibition of human biotinylated VEGF-A165 binding to recombinant human NRP1 receptor at 1 uM after 2 hrs by chemiluminescence analysis relative to control; how it was run: as §1
Neuropilin-1 [8] = target: T1, Neuropilin-1; assay: Inhibition of human biotinylated VEGF-A165 binding to recombinant human NRP1 receptor at 5 uM after 2 hrs by chemiluminescence analysis relative to control; how it was run: as §1
[9] = target: Neuropilin-1 (Rattus norvegicus) (UniProt Q9QWJ9); assay: Inhibition of human biotinylated VEGF-A165 binding to Fc-tagged recombinant rat NRP1 receptor at 3 uM after 2 hrs by colorimetric analysis relative to control
[10] = target: Neuropilin-1 (Rattus norvegicus) (UniProt Q9QWJ9); assay: Inhibition of human biotinylated VEGF-A165 binding to Fc-tagged recombinant rat NRP1 receptor at 1 uM after 2 hrs by colorimetric analysis relative to control
Neuropilin-1 [11] = target: Neuropilin-1 (Rattus norvegicus, UniProt Q9QWJ9); assay: Inhibition of human biotinylated VEGF-A165 binding to Fc-tagged recombinant rat NRP1 receptor after 2 hrs by colorimetric analysis
[12] = target: Neuropilin-1 (Rattus norvegicus) (UniProt Q9QWJ9); assay: Inhibition of human biotinylated VEGF-A165 binding to Fc-tagged recombinant rat NRP1 receptor at 0.1 uM after 2 hrs by colorimetric analysis relative to control
[13] = target: Neuropilin-1 (Rattus norvegicus) (UniProt Q9QWJ9); assay: Inhibition of human biotinylated VEGF-A165 binding to Fc-tagged recombinant rat NRP1 receptor at 10 uM after 2 hrs by colorimetric analysis relative to control
[14] = target: Neuropilin-1 (Rattus norvegicus) (UniProt Q9QWJ9); assay: Inhibition of human biotinylated VEGF-A165 binding to Fc-tagged recombinant rat NRP1 receptor at 0.3 uM after 2 hrs by colorimetric analysis relative to control
[15] = Half life in human plasma at 1 umol/ml up to 96 hrs by RP-HPLC and LC/MS analysis; format: ADME, cell-free
How it was run: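 Citrate plasma pooled from four healthy donors, stored at –80 °C, preactivated 20 min at 37 °C with shaking. Aqueous peptide stock diluted into plasma to ~1 µmol/mL final and incubated 0–96 h. Aliquots quenched with equal volume 98% ethanol, centrifuged, supernatant lyophilized, reconstituted in water, analysed by RP-HPLC (LC-MS for selected samples). Half-life obtained by nonlinear regression.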

Row | Compound | inhibition (Neuropilin-1 [1]) [%] | inhibition (Neuropilin-1 [2]) [%] | inhibition (Neuropilin-1 [3]) [%] | IC50 (Neuropilin-1 [4]; read-out: IC50) [µM] | inhibition (Neuropilin-1 [5]) [%] | inhibition (Neuropilin-1 [6]) [%] | inhibition (Neuropilin-1 [7]) [%] | inhibition (Neuropilin-1 [8]) [%] | IC50 (Neuropilin-1 [4]; read-out: pIC50 (converted)) [µM] | inhibition [9] [%] | inhibition [10] [%] | IC50 (Neuropilin-1 [11]) [µM] | inhibition [12] [%] | inhibition [13] [%] | inhibition [14] [%] | half-life at 1000 µM [15] [h]
1 | N=C(N)NCCCC[C@H](N)C(=O)NCCCC[C@H](N)C(=O)N1CC[C@H]1C(=O)N1CC[C@H]1C(=O)N[C@@H](CCCNC(=N)N)C(=O)O (H-K(hArg)[Aze][Aze]R-OH) | 41.9 | 30 | 53.6 | 48.6 | 59.9 |  |  |  |  |  |  |  |  |  |  | 
2 | N=C(N)NCCCC[C@H](N)C(=O)NCCCC[C@H](N)C(=O)N1[C@H](C(=O)N2[C@H](C(=O)N[C@@H](CCCNC(=N)N)C(=O)O)C[C@@H]3CCCC[C@@H]32)C[C@@H]2CCCC[C@@H]21 (H-K(hArg)[Oic][Oic]R-OH) | 68.2 | 53.4 | 77.6 | 7.2 | 83.6 | 42.1 | 32.9 | 47.8 |  |  |  |  |  |  |  | 
3 | N=C(N)NCCCC[C@H](N)C(=O)NCCCC[C@H](N)C(=O)N1C[C@H](O)C[C@H]1C(=O)N1C[C@H](O)C[C@H]1C(=O)N[C@@H](CCCNC(=N)N)C(=O)O (H-K(hArg)[Hyp][Hyp]R-OH) | 56.8 | 36.7 | 63.1 | 21.3 | 71.7 |  |  |  |  |  |  |  |  |  |  | 
4 | N=C(N)NCCCC[C@H](N)C(=O)NCCCC[C@H](N)C(=O)N[C@@H](CCN)C(=O)N1CC[C@H]1C(=O)N[C@@H](CCCNC(=N)N)C(=O)O (H-K(hArg)[Dab][Aze]R-OH) | 69.1 | 49.6 | 75.8 | 11.7 | 78.8 | 12.9 | 7.7 | 30.1 | 10.7 |  |  |  |  |  |  | 
5 | N=C(N)NCCCC[C@H](N)C(=O)NCCCC[C@H](N)C(=O)N1CCNC[C@H]1C(=O)N1CCNC[C@H]1C(=O)N[C@@H](CCCNC(=N)N)C(=O)O (H-K(hArg)[Pip(4-aza)][Pip(4-aza)]R-OH) | 58.7 | 45 | 63.3 | 16 | 70.8 |  |  |  |  |  |  |  |  |  |  | 
6 | N=C(N)NCCCC[C@H](N)C(=O)NCCCC[C@H](N)C(=O)N[C@@H](CCN)C(=O)N1CCC[C@H]1C(=O)N[C@@H](CCCNC(=N)N)C(=O)O (H-K(hArg)[Dab]PR-OH) | 70.4 | 58.6 | 76.6 | 8.9 | 79.8 | 31.4 | 13.8 | 43.7 |  | 92.8 | 83.7 | 0.2 | 35.8 | 99.6 | 59.6 | 
7 | N=C(N)NCCCC[C@H](N)C(=O)NCCCC[C@H](N)C(=O)N[C@@H](CCN)C(=O)N1Cc2ccccc2C[C@H]1C(=O)N[C@@H](CCCNC(=N)N)C(=O)O (H-K(hArg)[Dab][Tic]R-OH) | 35 | 31.5 | 17.2 | > 100 | 0 |  |  |  |  |  |  |  |  |  |  | 
8 | H-ATWLPPR-OH | 35 | 30.8 | 43.8 | 84.1 | 58.2 |  |  |  | 83.2 |  |  |  |  |  |  | 
9 | N=C(N)NCCCC[C@H](N)C(=O)NCCCC[C@H](N)C(=O)N[C@@H](CCN)C(=O)N1[C@H](C(=O)N[C@@H](CCCNC(=N)N)C(=O)O)C[C@@H]2CCCC[C@@H]21 (H-K(hArg)[Dab][Oic]R-OH) | 77.7 | 63.4 | 79.5 | 2.3 | 83 | 50.9 | 37.7 | 52.3 |  |  |  |  |  |  |  | 54.9
10 | N=C(N)NCCCC[C@H](N)C(=O)NCCCC[C@H](N)C(=O)N1CCC[C@H]1C(=O)N1CCC[C@H]1C(=O)N[C@@H](CCCNC(=N)N)C(=O)O (H-K(hArg)PPR-OH) | 54.1 | 37.1 | 67.9 | 20.9 | 77 |  |  |  |  | 79 | 41.4 | 1 |  | 92.2 | 4.7 | 
11 | N=C(N)NCCCC[C@H](N)C(=O)NCCCC[C@H](N)C(=O)N1Cc2ccccc2C[C@H]1C(=O)N1Cc2ccccc2C[C@H]1C(=O)N[C@@H](CCCNC(=N)N)C(=O)O (H-K(hArg)[Tic][Tic]R-OH) | 31.4 | 24.7 | 40.7 | > 100 | 45.2 |  |  |  |  |  |  |  |  |  |  | 
12 | N=C(N)NCCCC[C@H](N)C(=O)NCCCC[C@H](N)C(=O)N[C@@H](CCN)C(=O)N1C[C@H](O)C[C@H]1C(=O)N[C@@H](CCCNC(=N)N)C(=O)O (H-K(hArg)[Dab][Hyp]R-OH) | 67.3 | 54.3 | 76 | 9.2 | 78.6 | 22.3 | 22.5 | 36 |  |  |  |  |  |  |  | 
13 | N=C(N)NCCCC[C@H](N)C(=O)NCCCC[C@H](N)C(=O)N1CC=C[C@H]1C(=O)N1CC=C[C@H]1C(=O)N[C@@H](CCCNC(=N)N)C(=O)O (H-K(hArg)[ΔPro][ΔPro]R-OH) | 61.3 | 45.4 | 72.2 | 14 | 79.3 |  |  |  |  |  |  |  |  |  |  | 
14 | N=C(N)NCCCC[C@H](N)C(=O)NCCCC[C@H](N)C(=O)N[C@@H](CCN)C(=O)N1CC=C[C@H]1C(=O)N[C@@H](CCCNC(=N)N)C(=O)O (H-K(hArg)[Dab][ΔPro]R-OH) | 78.1 | 70.7 | 84.4 | 4.3 | 87.1 | 44.8 | 29.9 | 58 |  |  |  |  |  |  |  | 51.1
15 | N=C(N)NCCCC[C@H](N)C(=O)NCCCC[C@H](N)C(=O)N[C@@H](CCN)C(=O)N1CCNC[C@H]1C(=O)N[C@@H](CCCNC(=N)N)C(=O)O (H-K(hArg)[Dab][Pip(4-aza)]R-OH) | 34.8 | 20.8 | 46 | 80.5 | 51.8 |  |  |  |  |  |  |  |  |  |  | 
